{"source": "ChEMBL document CHEMBL1148895", "about": "“New cytotoxic cyclic peptides and dianthramide from Dianthus superbus” (J Nat Prod, 2004)", "key": {"MCF7": {"system": "MCF7", "test": "Cytotoxicity against human MCF7 cells after 3 days by MTT assay", "format": "functional, cell-based", "details": "MCF7, 72 h", "how_it_was_run": "(§1)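 Freshly trypsinized cells were seeded at 5000-10 000 per well, with compounds added from a DMSO-diluted stock. After 3 days of culture, attached cells were incubated with MTT (0.5 mg/mL) for 1 h and then solubilized in DMSO. Absorbance was read at 550 nm. IC50 is the concentration that reduced cell growth by 50%.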"}, "[1]": {"test": "Cytotoxicity against human Hep3B cells after 3 days by MTT assay", "format": "functional, cell-based, Hep 3B2", "details": "72 h", "how_it_was_run": "as §1"}, "MDA-MB-231": {"system": "MDA-MB-231", "test": "Cytotoxicity against human MDA-MB-231 cells after 3 days by MTT assay", "format": "functional, cell-based", "details": "MDA-MB-231, 72 h", "how_it_was_run": "as §1"}, "A549": {"system": "A549", "test": "Cytotoxicity against human A549 cells after 3 days by MTT assay", "format": "functional, cell-based", "details": "A549, 72 h", "how_it_was_run": "(§2)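 Freshly trypsinized cells were seeded at 5000-10 000 per well, with compounds added from a DMSO-diluted stock. After 3 days of culture, attached cells were incubated with MTT (0.5 mg/mL) for 1 h and then solubilized in DMSO. Absorbance was read at 550 nm.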"}, "HepG2": {"system": "HepG2", "test": "Cytotoxicity against human HepG2 cells after 3 days by MTT assay", "format": "functional, cell-based", "details": "HepG2, 72 h", "how_it_was_run": "as §2"}}, "note": "Residues, ends and D or L forms follow the SMILES beside them."}
{"smiles": "CC[C@H](C)[C@@H]1NC(=O)[C@@H]2CCCN2C(=O)[C@@H]2CCCN2C(=O)[C@H](CC(C)C)NC(=O)[C@H](CO)NC(=O)CNC(=O)[C@H](Cc2ccccc2)NC1=O", "note": "(cyclo(FGSLPPI))", "values": [{"measurement": "IC50", "setting": "MCF7", "value": "> 20", "unit": "µg/mL"}, {"measurement": "IC50", "setting": "[1]", "value": "> 20", "unit": "µg/mL"}, {"measurement": "IC50", "setting": "MDA-MB-231", "value": "> 20", "unit": "µg/mL"}, {"measurement": "IC50", "setting": "A549", "value": "> 20", "unit": "µg/mL"}, {"measurement": "IC50", "setting": "HepG2", "value": "> 20", "unit": "µg/mL"}]}
{"smiles": "CC[C@H](C)[C@@H]1NC(=O)[C@@H]2CCCN2C(=O)CNC(=O)[C@H](C(C)C)NC(=O)[C@H](Cc2ccccc2)NC(=O)[C@H](CO)NC1=O", "note": "(cyclo(FVGPIS))", "values": [{"measurement": "IC50", "setting": "MCF7", "value": "> 20", "unit": "µg/mL"}, {"measurement": "IC50", "setting": "[1]", "value": "> 20", "unit": "µg/mL"}, {"measurement": "IC50", "setting": "MDA-MB-231", "value": "> 20", "unit": "µg/mL"}, {"measurement": "IC50", "setting": "A549", "value": "> 20", "unit": "µg/mL"}, {"measurement": "IC50", "setting": "HepG2", "value": 2.37, "unit": "µg/mL"}]}
{"smiles": "CC[C@H](C)[C@@H]1NC(=O)[C@H](C(C)C)NC(=O)[C@H](Cc2ccc(O)cc2)NC(=O)[C@H](Cc2ccccc2)NC(=O)[C@@H]2CCCN2C(=O)CNC1=O", "note": "(cyclo(FYVIGP))", "values": [{"measurement": "IC50", "setting": "MCF7", "value": "> 20", "unit": "µg/mL"}, {"measurement": "IC50", "setting": "[1]", "value": "> 20", "unit": "µg/mL"}, {"measurement": "IC50", "setting": "MDA-MB-231", "value": "> 20", "unit": "µg/mL"}, {"measurement": "IC50", "setting": "A549", "value": "> 20", "unit": "µg/mL"}, {"measurement": "IC50", "setting": "HepG2", "value": 17.2, "unit": "µg/mL"}]}
{"smiles": "COC(=O)c1ccc(OC)cc1NC(=O)c1ccccc1O", "note": "[4-METHOXYDIANTHRAMIDE B]", "values": [{"measurement": "IC50", "setting": "MCF7", "value": "> 20", "unit": "µg/mL"}, {"measurement": "IC50", "setting": "[1]", "value": 16, "unit": "µg/mL"}, {"measurement": "IC50", "setting": "MDA-MB-231", "value": "> 20", "unit": "µg/mL"}, {"measurement": "IC50", "setting": "A549", "value": "> 20", "unit": "µg/mL"}, {"measurement": "IC50", "setting": "HepG2", "value": 4.08, "unit": "µg/mL"}]}
{"smiles": "COc1cccc2c1C(=O)c1c(O)c3c(c(O)c1C2=O)C[C@@](O)(C(=O)CO)C[C@@H]3O[C@H]1C[C@H](N)[C@H](O)[C@H](C)O1", "note": "[DOXORUBICIN]", "values": [{"measurement": "IC50", "setting": "MCF7", "value": 1.21, "unit": "µg/mL"}, {"measurement": "IC50", "setting": "[1]", "value": 0.31, "unit": "µg/mL"}, {"measurement": "IC50", "setting": "MDA-MB-231", "value": 0.73, "unit": "µg/mL"}]}
